The text below walks through data of PMC3558988 (Journal of Chemotherapy (Florence, Italy), 2013).

The test system of data set [1] is CA-MRSA (No. 32, CDC type USA300, PVL-positive). The data set is described as follows: MIC by broth microdilution. The note with it: Staphylococcus aureus. It is filed as cell-based.
The next data set relates to CA-MRSA. The data set is described as follows: Neutropenic murine thigh infection model, single-dose response. Type of data set: in vivo, Staphylococcus aureus. The note with it: 24 hours.
In data set [2] the test system is three strains of S. aureus. The data set is described as follows: MIC summary over the three test strains. Type of data set: cell-based, Staphylococcus aureus. A digest of the protocol:
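Broth microdilution MICs per CLSI guidelines, run in triplicate, for the test compound and a panel of comparator antimicrobials including linezolid. Tested against the three S. aureus isolates used in the study (one MSSA, one CA-MRSA, one HA-MRSA).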

Data set [3] can be described thus: Plasma protein-binding by ultrafiltration. Type of data set: in vitro ADME. As to conditions: mouse plasma, 0·1 to 2 μg/ml.
Data set [4] is described as follows: Pharmacokinetics after single oral doses in MSSA-infected neutropenic mice. It is filed as in vivo. The note with it: for fAUC0–24: free drug.
For another data set, the system named is MSSA ATCC 29213. As to the kind of experiment: Neutropenic murine thigh infection model, efficacy and pharmacodynamics. Type of data set: in vivo, Staphylococcus aureus. As to conditions: oral, neutropenic mice, 24 hours.
The conditions of data set [5]: cited from earlier work.

Usually MIC stands for the lowest concentration found to suppress growth. A higher MIC goes with weaker potency. `CCC[C@@H]1C[C@@H](C(=O)N[C@@H]([C@H]2O[C@H](SC)[C@H](O)[C@@H](O)[C@H]2O)[C@H](C)Cl)N(C)C1` [Clindamycin]: the MIC in data set [1] was greater than 16 µg/mL.
`CC(=O)NC[C@H]1CN(c2ccc(N3CCOCC3)c(F)c2)C(=O)O1` [Linezolid]: the “effect on bacterial growth” value in the data set on CA-MRSA (10 and 40 mg/kg single oral dose) is on record as “some suppression of growth”. Moreover, the “doses required to achieve consistent reductions in CFU” value with CA-MRSA (single oral dose) is on record as no less than 100 mg/kg.
For the compound `Cc1c(CN(C)C(=O)/C=C/c2cnc3c(c2)CCC(=O)N3)oc2ccccc12` [AFN-1252], the “level of activity (MIC) greater than linezolid” value in data set [2] is listed as “at least 500 fold”. Besides, the “level of activity (MIC) greater than other antibacterials tested” value in data set [2] is given as “at least 32 fold”. Further, the “concentration dependence of protein binding” value in data set [3] is given as “no concentration-dependent binding”. Further, the “fAUC0–24” value in data set [4] (5 mg/kg single oral dose) was 113 ng·h/mL; in data set [4] (10 mg/kg single oral dose), 141 ng·h/mL; in data set [4] (30 mg/kg single oral dose) it was 160 ng·h/mL; in data set [4] (100 mg/kg single oral dose), 285 ng·h/mL. In data set [4] (single oral doses 2·5-100 mg/kg), the “PK profile (dose proportionality of fAUC, fCmax, Tmax)” value is given as “non-linear exposures”. Also, in the data set on MSSA ATCC 29213 (MSSA), the “doses giving reductions in total bacterial count of 1 log and greater compared to time 0” value is recorded as no less than 20 mg/kg. Further, in the data set with MSSA ATCC 29213, the “dose at which reduction in MSSA growth rate began” value was determined as 5 mg/kg. The “dose giving marked reduction in bacterial count relative to time 0” value in the data set on CA-MRSA (single oral dose) is reported as no less than 10 mg/kg. Further, the permeability entry in data set [5] (BCS) is “high”. Further, the “Biopharmaceutics Classification System class” value in data set [5] was “Class 2”.
`CC[C@H]1OC(=O)[C@H](C)[C@@H](O[C@H]2C[C@@](C)(OC)[C@@H](O)[C@H](C)O2)[C@H](C)[C@@H](O[C@@H]2O[C@H](C)C[C@H](N(C)C)[C@H]2O)[C@](C)(O)C[C@@H](C)C(=O)[C@H](C)[C@@H](O)[C@]1(C)O` [Erythromycin] had an MIC in data set [1] greater than 32 µg/mL.
